# TMEM16A act – TMEM16A chloride channel activators or potentiators, primary screen, cell-based, HTS. Anoctamin-1 (Mus musculus), Q8BHY3. HEK293 TMEM16A/YFP-H148Q/I152L, iodide quench fluorescence; hits give low values. B-score at 10 µM. 340,000 tested, 0.3% active. AID 623877, 2012;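 active = fluorescence-ratio B-score plate-corrected deviation score at least 3 library SD below zero, with starting fluorescence score within 5 deviations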;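 note: channel opened by trigger with iodide after compound preincubation; score built on the fluorescence ratio of max minus min over baseline; more negative score means more quench and so TMEM16A activation or potentiation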
# Target sequence (Q8BHY3 whole entry, looked up): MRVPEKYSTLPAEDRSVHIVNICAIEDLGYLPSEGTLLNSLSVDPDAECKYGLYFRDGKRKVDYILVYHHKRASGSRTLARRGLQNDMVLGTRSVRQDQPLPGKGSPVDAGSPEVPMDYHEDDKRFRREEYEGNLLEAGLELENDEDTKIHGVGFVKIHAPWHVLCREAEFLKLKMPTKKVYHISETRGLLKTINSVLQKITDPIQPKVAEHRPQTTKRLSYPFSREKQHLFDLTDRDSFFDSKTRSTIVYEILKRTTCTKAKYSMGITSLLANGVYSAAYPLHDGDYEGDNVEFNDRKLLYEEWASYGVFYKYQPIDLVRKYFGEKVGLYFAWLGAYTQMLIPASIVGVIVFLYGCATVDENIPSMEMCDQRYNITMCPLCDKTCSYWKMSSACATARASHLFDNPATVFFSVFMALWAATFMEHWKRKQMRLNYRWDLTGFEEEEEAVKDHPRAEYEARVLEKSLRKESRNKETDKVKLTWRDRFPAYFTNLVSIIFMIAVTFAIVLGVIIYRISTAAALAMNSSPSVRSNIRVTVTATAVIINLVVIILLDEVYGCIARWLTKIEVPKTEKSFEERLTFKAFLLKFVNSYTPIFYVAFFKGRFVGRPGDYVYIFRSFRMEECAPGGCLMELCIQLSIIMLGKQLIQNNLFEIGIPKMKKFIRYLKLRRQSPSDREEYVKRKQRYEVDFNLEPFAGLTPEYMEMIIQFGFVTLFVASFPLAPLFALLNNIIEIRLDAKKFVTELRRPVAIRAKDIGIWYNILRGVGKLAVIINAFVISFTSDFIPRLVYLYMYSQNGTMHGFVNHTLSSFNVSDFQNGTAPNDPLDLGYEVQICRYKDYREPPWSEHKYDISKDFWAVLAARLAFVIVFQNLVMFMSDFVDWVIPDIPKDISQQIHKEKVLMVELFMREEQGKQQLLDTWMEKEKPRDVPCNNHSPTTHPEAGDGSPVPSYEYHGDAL
# Hep lipid drop – inhibitors of hepatocyte lipid droplet formation, primary screen, imaging, high-throughput imaging, BODIPY stain; inhibition, % at 6.5 µM; 240,000 tested, 0.4% active; AID 1656, 2009; AML12 mouse hepatocytes, oleate lipid droplets;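 active = lipid droplet intensity inhibited by at least 50%, with more than 500 cells counted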
#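 Assay system: AML12 mouse liver cells | Compound: 6.5 µM single-point dosing | Schedule: Overnight exposure | Technique: Fluorescence imaging, 20x objective, two fields per well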
# UPR XBP1 act – activators of adaptive XBP1 UPR arm, primary screen, cell-based, CHO-XBP1 luciferase reporter, luminescence, uHTS | IRE1-XBP1 UPR activation; percent of tunicamycin response, DMSO as zero | activation, % at 20 µM | 330,000 tested, 0.33% active | AID 463104, 2010;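 active = versus positive control, 20 µM dose yields 30% or more activation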;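 note: 100% = tunicamycin at 10 µg/mL and 0% = DMSO only wells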
#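 Assay system: CHO-XBP1 luciferase reporter cells; Schedule: 6 h treatment, 37 °C; Detection: glow luminescence from Steady-Glo reagent; Benchmarks: high control tunicamycin 10 µg/mL final, low control DMSO vehicle only.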
# CHOP UPR activ – activators of apoptotic CHOP UPR arm, primary screen, cell-based, CHO-CHOP luciferase reporter, luminescence, uHTS; UPR activation; percent of tunicamycin response over DMSO baseline; activation, % at 10 µM; 330,000 tested, 0.34% active; AID 449763, 2010;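 active = at 10 µM dose, activation of 40% or more, normalized to positive control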;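 note: 100% = tunicamycin at 10 µg/mL and 0% = DMSO alone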
#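 Assay system: CHO cells with stable CHOP pathway luciferase reporter; Buffer or medium: F12 plus 10% serum; Times: 16-18 h cell attachment, then 6 h compound exposure, 37 °C; Signal: luciferase luminescence; Read-out basis: percent activation relative to tunicamycin control; Control set: tunicamycin high control, DMSO low control.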
# TMEM16A inh – TMEM16A chloride channel inhibitors, primary screen, cell-based, HTS | Anoctamin-1 (Mus musculus), Q8BHY3 | 310,000 tested, 1.2% active | normalized B-score (activity score, 25-100; higher = stronger inhibition) at 10 µM | HEK293 TMEM16A/YFP iodide influx fluorescence, ionomycin | AID 588511, 2011;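 active = ratio plate-corrected score three or more library SD toward inhibition, starting fluorescence score within five deviations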;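 note: score derived from kinetic fluorescence span divided by baseline fluorescence per well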
# CHOP inhibitor – inhibitors of CHOP promoter induction, primary screen, cell-based, unfolded protein response, luciferase reporter | CHO-K1 CHOP-promoter luciferase, tunicamycin-induced, 15-18 h | inhibition, % at 10 µM | 220,000 tested, 3.8% active | AID 2732, 2010;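 active = compounds that reduced the stress-induced luciferase reporter signal by more than about 70% of percent inhibition, limit read from the data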;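 note: 0% = tunicamycin plus vehicle and 100% = wells without tunicamycin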
# * = called active by the depositor; i = inactive; · = no result given. Hits are enriched below; roughly 4.2% of the tested compounds scored in any of these assays.
SMILES,TMEM16A act,Hep lipid drop,UPR XBP1 act,CHOP UPR activ,TMEM16A inh,CHOP inhibitor
CCOc1ccc(C(C)NC(=O)c2cccc(F)c2)cc1 (centres undefined),i,-4,-1,1,i,24
Cc1ccc(-n2nc3ccc(NC(=S)NC(=O)/C=C/c4ccco4)cc3n2)cc1,i,-14,1,2,i,8
Cc1ccc(O)c(-c2cc(-c3ccc(F)cc3)no2)c1,i,-6,1,2,i,·
Cc1cccc(C)c1OCc1cc(C(=O)N2CCN(c3ccccc3)CC2C)no1 (centres undefined),i,27,-3,0,i,·
Cc1ccc(S(=O)(=O)N(C)CC(=O)O/N=C(\N)c2cccc(Br)c2)cc1,-14*,-11,-5,-1,i,·
Cc1ccc(CNCC(O)(c2ccc(F)cc2)c2ccc(F)cc2)cc1,i,·,-1,0,i,86*
COc1cc(CNCCc2c[nH]c3ccccc23)ccc1OCc1ccc(F)cc1,i,-4,3,1,i,88*
CC1=NN(c2ccccc2)C(=O)/C1=C/c1ccc(Cl)cc1,i,3,0,-1,25*,·
CCOC(=O)c1c(C)oc2c1c(C=NCc1ccccn1)c(O)c1ccccc12,i,-3,·,·,·,82*
Cc1cc(Cl)ccc1OC(C)C(=O)Nc1ccc(S(=O)(=O)Nc2cnc3ccccc3n2)cc1 (centres undefined),i,·,-5,-2,100*,57
CCOC(=O)c1c(N)sc2c(OCC)c(Br)ccc12,i,0,2,2,i,85*
O=C(COC(=O)c1ccccc1O)Nc1ccc(OC(F)F)cc1,i,13,3,2,i,72*
COc1ccc(C(=O)NC(=S)Nc2ccc([N+](=O)[O-])cc2C)cc1OC,i,26,-1,-1,i,79*
Cn1c(=O)c(C(=O)COc2ccc(F)cc2Cl)c(N)n(Cc2ccccc2)c1=O,i,24,-2,-1,i,79*
Cc1ccc(/C=N/Nc2ccc(C(=O)O)cc2)s1,i,3,-6,-9,i,75*
CSc1ncccc1C(=O)Nc1nccs1,i,-8,4,2,i,·
OC(CNCc1ccccc1F)(c1ccc(F)cc1)c1ccc(F)cc1,i,-1,-5,-2,i,75*
COc1ccc(C(O)P(=O)(OCC(C)C)c2ccc(N(C)C)cc2)c(OC)c1 (centres undefined),i,-3,1,-1,i,·
COc1ccc(-c2csc(NC(=O)c3cccs3)c2C(=O)O)cc1OC,-41*,2,-4,1,i,8
O=c1cc(Nc2ccc3c(c2)OCCO3)[nH]c(=O)n1C1CCCCC1,i,17,1,5,i,·
CC1CCc2nc(NC(=O)c3ccc(N4C(=O)CCC4=O)cc3)sc2C1 (centres undefined),i,0,-5,1,i,·
O=C(CSc1nc(-c2ccco2)cc(C(F)(F)F)n1)Nc1ccccc1C(F)(F)F,i,-23,-2,1,i,77*
CCOc1ccc(S(=O)(=O)N(C)c2ccc(OCC(=O)Nc3nc4ccccc4s3)cc2)cc1,i,-6,-3,5,i,81*
CC(=O)Nc1nc(C)c(-c2csc(Nc3cccc([N+](=O)[O-])c3)n2)s1,i,10,3,4,i,95*
CC(Oc1ccc2cc(-c3ccccc3)c(=O)oc2c1)C(=O)NCC1CCC(C(=O)O)CC1 (centres undefined),i,-1,-3,-2,i,·
SMILES,TMEM16A act,Hep lipid drop,UPR XBP1 act,CHOP UPR activ,TMEM16A inh,CHOP inhibitor
Cc1ccc(Cl)cc1N1CCN(S(=O)(=O)N2CCCCC2)CC1,-9.7*,-19,·,·,i,13
O=S(=O)(/N=C(\Sc1ccccc1)c1ccccc1)c1ccc(Cl)cc1,i,·,1,-1,i,1
COCCCn1c(=O)c2sccc2n(Cc2ccccc2C)c1=O,i,-6,-3,2,i,·
COc1ccc(-c2n(Cc3ccccc3)c3ccccc3[n+]2Cc2ccccc2)cc1,i,-4,-2,-2,25*,-2
COc1cc2ccccc2cc1C(=O)N(CCN(C)C)c1nc2c(F)cc(F)cc2s1,i,22,0,2,25*,·
CC(=O)c1c(C)[nH]c(C(=O)Nc2c(C)n(C)n(-c3ccccc3)c2=O)c1C,i,·,1,1,100*,13
CCCCCn1c(=O)[nH]c2cc(C(=O)N3CCN(Cc4ccc5c(c4)OCO5)CC3)ccc2c1=O,i,-14,-2,6,i,82*
Cc1cc(C(=O)Nc2nncs2)oc1C,i,0,-1,1,i,·
Cc1csc(NC(=O)CSc2nc(C(C)C)nc3ccccc23)n1,i,-10,3,3,i,·
C/C(=N/OC(=O)c1ccc(C)cc1)c1cccs1,i,·,-5,-4,i,36
CCN1/C(=C/c2ccc3cc(C)ccc3[n+]2CC)Sc2ccccc21,i,-155,-5,-7,i,108*
O=C1CN(S(=O)(=O)c2cc(C(F)(F)F)ccc2Cl)CCN1,i,·,-1,-1,·,·
N#Cc1c(N)n(CCc2ccc(F)cc2)c2nc3ccccc3nc12,i,22,-5,3,i,71*
CS(=O)(=O)N(CC(=O)Nc1ccccc1)Cc1ccc(Cl)cc1,i,4,1,1,i,31
C=CCN1C(=O)C(Cc2ccc(C)cc2)S/C1=N/N=C/c1ccco1 (centres undefined),i,-10,8,0,i,76*
C#CCOCCOCCOCCNc1nc(N2CCN(C(=O)CCCCCCCCCCNC(=O)Cn3cc(CCCCCN)nn3)CC2)nc(N2CCN(C(=O)CCCCCCCCCCNC(=O)[C@H]([C@@H](C)CC)n3cc(CCCCCN)nn3)CC2)n1,-13*,·,14,-1,25*,·
CN1C(=O)[C@H]2[C@@H](C3CC3)N3C(=O)CN(CCO)C(=O)[C@@]3(Cc3ccccc3)[C@H]2C1=O,i,3,2,3,i,·
Cc1sc2nc(C(C)Nc3ccccc3N3CCOCC3)[nH]c(=O)c2c1C (centres undefined),i,·,2,-1,i,75*
CCC(C)(C)NC(=O)C(c1ccccc1)N(Cc1cccs1)C(=O)Cn1nnc2ccccc21 (centres undefined),i,·,-5,0,i,·
CC(=O)N1CCOc2ccc(S(=O)(=O)N3CCC(C(=O)NCc4ccc(C)cc4)CC3)cc21,i,5,-2,-2,i,·
CC(=O)Nc1ccc(S(=O)(=O)NCC(=O)Nc2ccc3c(c2)OCO3)cc1,i,·,1,0,·,·
